From ChEMBL document CHEMBL4392838, “Binding pocket-based design, synthesis and biological evaluation of novel selective BRD4-BD1 inhibitors” (Bioorg Med Chem, 2019) come the findings set out here.

One may read the IC50 as the concentration needed to halve the response being measured. As a reminder, the inhibition is the drop in the measured response relative to a control, in per cent.

The source made the active and inactive calls. No cut-off for these calls is given here. Some results are limits rather than exact numbers.

For assay [1], the target named is T1, Bromodomain-containing protein 4 (Homo sapiens, UniProt O60885). The experiment in a line: Inhibition of biotinylated H4 K5,8,12,16Ac peptide binding to GST-tagged BRD4 bromodomain1 (unknown origin) measured after 60 mins by AlphaScreen assay. For orientation: Alpha assays give light when donor and acceptor beads are brought close together.
Assay [2] deals with T1, Bromodomain-containing protein 4. Briefly: Inhibition of biotinylated H4 K5,8,12,16Ac peptide binding to GST-tagged BRD4 bromodomain2 (unknown origin) at 100 uM measured after 60 mins by AlphaScreen assay relative to control. Summed up:
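AlphaScreen proximity assay measuring binding of the tetra-acetylated (K5,8,12,16Ac) biotinylated histone H4 peptide to recombinant BRD4 BD1 or BD2. Buffer was 50 mM HEPES with BSA, at 1% DMSO in the 10X compound dilutions. Compound, bromodomain, peptide and histidine-conjugated acceptor beads were incubated 60 min at room temperature. Streptavidin donor beads were then added for 30 min in the dark, and the endpoint Alpha signal read. Inhibition taken at 100 µM, mean of three independent experiments.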

The test system of a further assay is A549. The experiment in a line: Antiproliferative activity against human A549 cells assessed as reduction in cell growth measured after 48 hrs by MTT assay. Type of assay: functional, cell-based. The settings on record: A549, 48 h. Summed up:
(§1)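 Cells grown at 37 °C in 5% CO2. MCF-7, A549 and HT-29 cells were kept in RPMI 1640 with 10% FBS and pen/strep. HepG2, A375, NRK-49F and LX-2 cells were kept in high-glucose DMEM with 10% FBS and pen/strep. HLF-1 cells were kept in DMEM/F-12 (1:1) with 10% FBS. Cells seeded for exponential growth, exposed to a concentration range for 48 h, then MTT added for 4 h at 37 °C. Formazan dissolved in DMSO, absorbance read at 490 nm, IC50 fitted.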

In a further assay the test system is HT-29. Briefly: Antiproliferative activity against human HT-29 cells assessed as reduction in cell growth measured after 48 hrs by MTT assay. It counts as functional, cell-based. The settings on record: HT-29, 48 h. Summed up: as §1
A general note: Tetrazolium dyes change colour on reduction, which living cells bring about.

A further assay deals with HepG2. Briefly: Antiproliferative activity against human HepG2 cells assessed as reduction in cell growth measured after 48 hrs by MTT assay. It counts as functional, cell-based. The settings on record: HepG2, 48 h. Put shortly: as §1
The test system of assay [3] is A-375. The experiment in a line: Antiproliferative activity against human A375 cells assessed as reduction in cell growth measured after 48 hrs by MTT assay. The settings on record: A-375, 48 h. It counts as functional, cell-based. Summed up: as §1
Another assay has as its system MCF7. The experiment in a line: Antiproliferative activity against human MCF7 cells assessed as reduction in cell growth measured after 48 hrs by MTT assay. Type of assay: functional, cell-based. Particulars: MCF7, 48 h. Summed up: as §1
Assay [4] in a line: Antifibrotic activity against human LX2 cells assessed as reduction in cell growth measured after 48 hrs by MTT assay. It counts as functional, cell-based. Particulars: LX-2, 48 h. Summed up:
as §1

The nature of assay [5]: Antifibrotic activity against human HLF1 cells assessed as reduction in cell growth measured after 48 hrs by MTT assay. It counts as functional, cell-based. Particulars: HLF1, 48 h. Put shortly: as §1
For another assay, the system named is NRK-49F. The experiment in a line: Antifibrotic activity against rat NRK-49F cells assessed as reduction in cell growth measured after 48 hrs by MTT assay. Type of assay: functional, cell-based. Put shortly: as §1
The target of assay [6] is T1, Bromodomain-containing protein 4. Briefly: Inhibition of BRD4 in human A375 cells assessed as reduction in c-MYC protein expression measured after 24 hrs by Western blot analysis. Type of assay: cell-based. Summed up: (§2)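 Cells (2.5 × 10^5 per well; A375 for c-Myc, HLF-1 for collagen I) were treated for 24 h and lysed on ice. Lysate was clarified at 12,000g for 15 min at 4 °C and protein measured by BCA. 20–40 µg was run on SDS-PAGE and blotted to PVDF, then blocked in 5% milk. Primary antibodies (c-Myc or collagen I, β-actin loading control) overnight, secondary antibody 1 h, fluorescent detection.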
On the technique in general: Immunoblotting shows a protein as a band on a membrane.

In assay [7] the test system is A-375. Briefly: Induction of apoptosis in human A375 cells at 10 uM measured after 24 hrs by Annexin V-FITC/propidium iodide staining based fluorescence microscopic analysis. Type of assay: functional, cell-based.
A further assay relates to L02. Briefly: Cytotoxicity against human LO2 cells assessed as reduction in cell growth measured after 24 hrs by MTT assay. It counts as cell-based. The settings on record: L02, 24 h.
The nature of assay [8]: Selectivity index, ratio of IC50 for cytotoxicity against human LO2 cells to IC50 for antifibrotic activity against human LX2 cells.
Assay [9] concerns the target T1, Bromodomain-containing protein 4. Briefly: Inhibition of BRD4 in human HLF1 cells assessed as reduction in collagen-1 protein expression measured after 24 hrs by Western blot analysis. It counts as cell-based. Put shortly:
as §2

For assay [10] the target is unchanged. Briefly: Inhibition of BRD4 in human HLF1 cells assessed as reduction in collagen-1 mRNA expression at 1 uM measured after 24 hrs by RT-PCR analysis. It counts as cell-based. Put shortly:
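HLF-1 cells (2.5 × 10^5 per well) were treated for 24 h. Total RNA was extracted, reverse-transcribed to cDNA, and collagen I transcript measured by quantitative RT-PCR.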

Consider `Cc1noc(C)c1Cn1c(=O)nc(-c2ccc(Cl)cc2)c2c3c(sc21)CC(C(C)(C)C)CC3` (stereo unspecified), for which the IC50 came to 2.4 µM in assay [1]; 66.5 µM in the assay with A549; 33.8 µM in the assay on HT-29; 26.4 µM with HepG2; 13.6 µM in the assay on A-375 [3]; 78.3 µM in the assay with MCF7. In addition, the 50% inhibitory concentration (IC50) came out at 10.4 µM in [4], 18.9 µM in assay [5] and 26.3 µM with NRK-49F. This compound gave an inhibition in [2] of 23.4%.

For `CC(C)(C)C1CCc2c(sc3c2c(-c2ccccc2)nc(=O)n3Cc2cnc(Cl)s2)C1` (stereo unspecified), the IC50 in [1] is 22.7 µM; with A549, 31.9 µM; in the assay with HT-29 it was 54.4 µM; in the assay on HepG2 it was 2.4 µM; in the assay with A-375 [3], 14.7 µM; with MCF7, over 100 µM. Further, the IC50 in assay [4] came to 4.2 µM; in assay [5], 7.6 µM; in the assay on NRK-49F it was 6 µM. The inhibition in [2] amounted to 28.3%.

As for `Cc1noc(C)c1Cn1c(=O)nc(-c2ccccc2Cl)c2c3c(sc21)CC(C(C)(C)C)CC3` (stereo unspecified), the IC50 in [1] came out at 1.6 µM; with A549, 16.6 µM; with HT-29, 19.2 µM; in the assay on HepG2, 30 µM; in the assay on A-375 [3], 11.1 µM; with MCF7, 69.2 µM. Moreover, the results for the IC50 (in assay [4]; in assay [5]; with NRK-49F) were 11.3 µM, 12 µM and 17.2 µM, respectively. This compound showed an inhibition in assay [2] of 39.5%.

For the compound `Cc1noc(C)c1Cn1c(=O)nc(-c2ccc(Cl)c(Cl)c2)c2c3c(sc21)CC(C(C)(C)C)CC3` (stereo unspecified), the IC50 turned out to be 0.56 µM in assay [1]; 24.5 µM in the assay on A549; 19.4 µM with HT-29; 14.5 µM with HepG2; 4.9 µM with A-375 [3]; 16.6 µM with MCF7. Further, the IC50 is 9.1 µM in assay [4], 13.6 µM in [5], 16 µM in the assay on NRK-49F and 33.2 µM with L02. Also, the figures for the inhibition in [2], in assay [6] and in assay [9] were 29.9%, “Dose-dependent effect” and “Dose-dependent effect”, respectively. Besides, in the assay on A-375 [7], the outcome was Active. In assay [8], the “Ratio IC50” value amounted to 3.6. Further, in assay [10], the inhibition result is “Active”.

For `COc1ccc(-c2nc(=O)n(Cc3cnc(Cl)s3)c3sc4c(c23)CCC(C(C)(C)C)C4)cc1` (stereo unspecified), the IC50 is 18.5 µM in assay [1]; 95.1 µM with A549; 98 µM in the assay with HT-29; 14.5 µM with HepG2; 6.5 µM in the assay on A-375 [3]; over 100 µM in the assay with MCF7. The IC50 in assay [4] is 12.4 µM; in assay [5], 14.6 µM; in the assay with NRK-49F it was 11.2 µM. Further, the inhibition in assay [2] came out at 57.2%.

`COC(=O)c1ccc(-c2nc(=O)n(Cc3c(C)noc3C)c3sc4c(c23)CCC(C(C)(C)C)C4)cc1` (stereo unspecified): the IC50 worked out at 1.5 µM in [1]; 19.3 µM in the assay on A549; 17.8 µM in the assay on HT-29; 12.8 µM in the assay with HepG2; 8.7 µM in the assay on A-375 [3]; 38.6 µM in the assay on MCF7. The figures for the IC50 (in [4]; in assay [5]; in the assay with NRK-49F) were 19.6 µM, 6.6 µM and 8.1 µM, respectively. The compound also registered an inhibition in assay [2] of 49.7%.

`COc1cc(OC)c2c(=O)[nH]c(-c3cc(C)c(OCCO)c(C)c3)nc2c1` [APABETALONE]: the IC50 in the assay with A549 was 53.1 µM; in the assay on HT-29 it was 236 µM; in the assay with HepG2 it was 103 µM; in the assay on A-375 [3], 241 µM; with MCF7, over 300 µM; in assay [4], 79.7 µM. The IC50 in [5] was 52 µM; in the assay with NRK-49F, 42 µM; in the assay on L02 it was over 100 µM. For the same compound, the outcome with A-375 [7] was inactive.

On to `COc1ccc(-c2nc(=O)n(Cc3c(C)noc3C)c3sc4c(c23)CCC(C(C)(C)C)C4)cc1` (stereo unspecified), for which the half-inhibitory concentration (IC50) in assay [1] is 11.4 µM; in the assay on A549, 18.9 µM; with HT-29, 13 µM; in the assay on HepG2, 15.1 µM; in the assay with A-375 [3], 14.2 µM; in the assay on MCF7 it was 10.4 µM. Further, the IC50 was found to be 12.9 µM in assay [4], 14.1 µM in assay [5] and 22.2 µM in the assay with NRK-49F. The inhibition in assay [2] was 42.2%.

As to `Cc1noc(C)c1Cn1c(=O)nc(-c2ccc(F)cc2)c2c3c(sc21)CC(C(C)(C)C)CC3` (stereo unspecified), the IC50 in assay [1] was found to be 3.6 µM; in the assay with A549, 49.9 µM; in the assay on HT-29 it was 10.7 µM; in the assay with HepG2, 63.7 µM; in the assay on A-375 [3], 14.2 µM; with MCF7 it was 33.3 µM. In addition, the concentration for half-maximal inhibition (IC50) was 17.3 µM in [4], 14.5 µM in [5] and 23.3 µM in the assay with NRK-49F. This compound also displayed an inhibition in assay [2] of 33.2%.

Turning to `Cc1noc(C)c1Cn1c(=O)nc(-c2cccc(Cl)c2)c2c3c(sc21)CC(C(C)(C)C)CC3` (stereo unspecified), the concentration for half-maximal inhibition (IC50) in assay [1] amounted to 3.1 µM; in the assay on A549, 18.9 µM; in the assay on HT-29, 19.7 µM; with HepG2, 3.6 µM; with A-375 [3], 15.9 µM; in the assay on MCF7 it was 25.7 µM. Also, the IC50 in [4] amounted to 15.3 µM; in assay [5] it was 12.8 µM; with NRK-49F, 8.5 µM. The same compound returned an inhibition in [2] of 52.3%.

On to `Cc1noc(C)c1Cn1c(=O)nc(-c2ccccc2)c2c3c(sc21)CC(C(C)(C)C)CC3` (stereo unspecified), for which the 50% inhibitory concentration (IC50) is 8.2 µM in [1]; 29.6 µM in the assay with A549; 20.1 µM with HT-29; 10.9 µM with HepG2; 8 µM in the assay with A-375 [3]; over 100 µM with MCF7. In addition, the IC50 turned out to be 21.6 µM in assay [4], 21.3 µM in [5] and 23.1 µM in the assay with NRK-49F. The compound also displayed an inhibition in assay [2] of 41.2%.

As for `Cc1sc2c(c1C)C(c1ccc(Cl)cc1)=N[C@@H](CC(=O)OC(C)(C)C)c1nnc(C)n1-2`, the 50% inhibitory concentration (IC50) with A549 stood at 13.1 µM; in the assay on HT-29 it was 19.6 µM; in the assay with HepG2 it was 11.3 µM; in the assay on A-375 [3], 7.5 µM; in the assay on MCF7 it was 38 µM; in assay [4] it was 28.6 µM. The figures for the IC50 (in assay [5]; with NRK-49F; with L02) were 20.4 µM, 21.1 µM and 54.2 µM, respectively. The result with A-375 [7] was Active.
